Bioassay records: PubChem BioAssay, several laboratories
Lmaj promast = Leishmania major promastigote growth inhibition. hit rate 9% among 200,000. Leishmania major promastigotes, resazurin fluorescence viability. inhibition, % at 10 µM; in the data active means inhibition above about 50%;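 further: promastigotes grown with compound for 44 hours at 28 °C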
TNAP inh hi DEA = TNAP (human) inhibition, high acceptor; P05186; inhibition, % at 20 µM; purified TNAP, CDP-star luminescence, 1 M DEA; hit rate 0.03% among 200,000; AID 1135;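 active means over 50% inhibition of tissue-nonspecific alkaline phosphatase at 20 µM in the single-dose screen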
Target sequence (P05186 whole entry, looked up): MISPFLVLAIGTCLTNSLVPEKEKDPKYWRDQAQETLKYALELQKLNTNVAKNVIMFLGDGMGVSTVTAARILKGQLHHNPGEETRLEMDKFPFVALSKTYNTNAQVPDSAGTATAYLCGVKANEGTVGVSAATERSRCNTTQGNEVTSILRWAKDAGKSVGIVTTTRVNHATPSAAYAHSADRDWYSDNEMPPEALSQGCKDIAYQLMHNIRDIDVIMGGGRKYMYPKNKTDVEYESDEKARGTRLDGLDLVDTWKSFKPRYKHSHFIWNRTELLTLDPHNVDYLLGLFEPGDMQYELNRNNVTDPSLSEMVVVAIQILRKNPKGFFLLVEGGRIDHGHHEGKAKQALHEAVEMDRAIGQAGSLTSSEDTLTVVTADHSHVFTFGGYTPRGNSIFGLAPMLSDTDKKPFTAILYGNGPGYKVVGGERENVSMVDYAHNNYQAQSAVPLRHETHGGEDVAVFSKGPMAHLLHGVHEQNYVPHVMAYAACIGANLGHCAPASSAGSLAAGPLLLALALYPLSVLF
HCT116 bCat-KO = beta-catenin-lacking colon tumor cell growth suppression. HCT116 beta-catenin knockout viability, CellTiter-Glo, 60 h; stronger effect = lower value. viability, % at 10 µM. hit rate 1.5% among 140,000;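 active means viability at or under a set limit, the compound median less 4 SD, cut at about 6% in these data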
TNAP act hiacc = increases human TNAP activity under high phosphate acceptor concentration; 200,000 tested, under 10 active; activation factor at 20 µM; purified TNAP, CDP-star luminescence, 1 M DEA, 30 min; stronger effect = higher value; 0 = EDTA background, 1 = DMSO-only activity;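 active means activation factor at least 2 at 20 µM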
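system = human TNAP | amount = enzyme diluted 1/800 final | reagent = 100 µM CDP-star substrate | signal = luminescent substrate turnover signal | dosing = one dose, 20 µM | benchmarks = EDTA negative control, DMSO positive control | measure = activation factor | timing = 30 min reaction, room temperature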
PTEN del growth = growth suppressors of cells with PTEN tumor suppressor deletion. HCT116 PTEN-null viability, CellTiter-Glo, 60 h; stronger effect = lower value. viability, % at 10 µM. hit rate 1.2% among 140,000;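 active means viability at or below a set limit, 4 SD under the median of all tested compounds, cut at about 3.7% in these data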;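 further: PTEN knockout HCT116 line with beta catenin targeted HCT116 as companion control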
TNAP inh no acc = inhibitors of human TNAP without phosphate acceptor | P05186 | purified TNAP, CDP-star luminescence, 30 min | inhibition, % at 20 µM | hit rate 0.26% among 200,000;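 active means tissue-nonspecific alkaline phosphatase inhibition above about 50% at 20 µM in the single-dose screen, limit read from the data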
A number is an active result; n = inactive; x = no result given. Most compounds without a hit are left out; they make up all but 9.6% or so of the library.

SMILES | Lmaj promast | TNAP inh hi DEA | HCT116 bCat-KO | TNAP act hiacc | PTEN del growth | TNAP inh no acc
CC(=O)c1cccc(NC(=O)c2cc(-c3ccc(C)cc3)on2)c1 | 62.3 | n | n | n | n | n
O=C(N/N=C/c1ccc(O)c(O)c1)c1cccc(S(=O)(=O)N2CCCCC2)c1 | n | n | x | n | x | 78
Brc1ccc(C2=Nn3c(nnc3-c3n[nH]c4c3CCC4)SC2)cc1 | 59 | n | n | n | n | n
CC1CC(C)(C)NC(=S)N1CCCC(=O)Nc1ccc2c(c1)OCCO2 (stereo not given) | n | n | x | n | x | n
CN(Cc1cn(C)nc1-c1ccc(Oc2ccccc2)cc1)Cc1cnc2ccccn12 | 78 | n | x | n | x | n
Cc1cc(C)n(-c2ccc(C(=O)OCC(=O)NCc3ccc(Cl)cc3)cc2)n1 | n | n | n | n | n | n
COc1ccc(C(=O)NNC(=O)C(NC(=O)c2ccccc2NC(=O)c2ccco2)C(C)C)cc1 (stereo not given) | 66.9 | n | n | n | n | n
CN(Cc1ccccc1F)c1nc(-c2cccs2)nc2ccccc12 | 79 | n | n | n | n | n
Cc1ccccc1NC(=S)N(CCc1c(C)[nH]c2ccc(F)cc12)Cc1cccnc1 | 100 | n | x | n | x | n
COc1ccc(-c2[nH]ncc2CNCC(C)(C)N2CCOCC2)cc1F | n | n | x | n | x | n
COc1ccc(/C=C/c2nc3ccccc3n2Cc2ccccc2OC)cc1 | 65 | n | 1.9 | n | 2.8 | n
Clc1ccc(OCCn2ccnc2)c(Br)c1 | n | n | n | n | n | n
COc1ccc(C(=O)NC(C(=O)NCc2ccccc2OC)C(C)C)cc1 (stereo not given) | n | n | x | n | x | n
O=C(CCl)Nc1ccc(N2CCCCCC2)cc1 | 99 | n | x | n | x | n
COc1ccc(C(=O)NC(=S)NNC(=O)CNC(=O)C2CCCCC2)cc1 | n | n | x | n | x | n
CCC(C)NC(=O)COc1ccccc1[N+](=O)[O-] (stereo not given) | n | n | n | n | n | n
O=C(NCCN1CCOCC1)c1ccc2c(c1)N(Cc1ccccc1F)C(=O)c1ccccc1S2 | 100 | n | x | n | x | n
Cc1ccc2nc(NC3=NCN(Cc4ccc5c(c4)OCO5)CN3)nc(C)c2c1 | 100 | x | x | x | x | x
Cc1nn(CC(=O)NCc2ccc(Cl)cc2)c(C)c1[N+](=O)[O-] | n | n | n | n | n | n
CN(C)CCCNC(=O)c1ccccn1 | n | n | n | n | n | n
Cc1cccc(C(=O)NC(=S)N2CCc3ccccc3C2)c1 | n | n | n | n | n | n
Cc1ccc(CNCC(=O)Nc2ccc(C)cc2Br)cc1 | n | n | x | n | x | n
COc1ccc([N+](=O)[O-])cc1/C=N/NC(=O)CNC(=O)c1cccc(F)c1 | 98 | n | n | n | n | n
CC(C)(C)n1nnnc1C(c1cccnc1)N1CCN(c2cccc(C(F)(F)F)c2)CC1 (stereo not given) | 95 | n | n | n | n | n
CCc1ccc(C(=O)NC(CCSC)C(=O)OC)cc1 (stereo not given) | n | n | x | n | x | n
SMILES | Lmaj promast | TNAP inh hi DEA | HCT116 bCat-KO | TNAP act hiacc | PTEN del growth | TNAP inh no acc
Cc1cccc(Nc2nc(N)nc(CN3CCN(C)CC3)n2)c1 | n | n | n | n | n | n
COc1ccc(C/C(C)=N/NC(=O)c2cccnc2)cc1 | n | n | n | n | n | n
O=S(=O)(Cc1ccccc1Cl)N1CCN(Cc2ccc3c(c2)OCO3)CC1 | 96 | n | n | n | n | n
O=C(c1cc(C(=O)NCCc2ccccc2)c(=O)n(CCc2ccccc2)c1)c1cc(Cl)ccc1O | 98 | n | n | n | n | n
Cc1ccc(OCC(=O)NC2CC(C)(C)NC(C)(C)C2)cc1C | n | n | x | n | x | n
CCC(C)C(=O)Nc1ccc(OC)cc1[N+](=O)[O-] (stereo not given) | 53 | n | n | n | n | n
Cc1ccccc1OCC(=O)Nc1ccc(S(=O)(=O)Nc2ccccn2)cc1 | n | n | n | n | n | n
COc1ccccc1OCCCOc1ccc(C)cc1Br | n | n | n | n | n | n
Cc1cc(-c2ccccc2)oc(=O)c1NC(=O)c1ccccc1 | n | n | x | n | x | n
CCN(CC)C(=O)CSc1nc2ncccc2[nH]1 | n | n | n | n | n | n
Cn1c(=O)[nH]c(=O)c2c1nc(SCCN1CCCCC1)n2CCCc1ccccc1 | 98 | n | n | n | n | n
COC(=O)c1cc(C(=O)NCCN2C(=O)S/C(=C\c3cccs3)C2=O)cc([N+](=O)[O-])c1 | n | n | n | n | n | n
OCCC1CN(Cc2cnc(-c3ccccc3)s2)CCN1C1CCCC1 (stereo not given) | 80 | n | x | n | x | n
COc1ccc(/C=N/N=C2/NC(=O)CC(C(=O)O)S2)cc1 (stereo not given) | 58.0 | n | n | n | n | n
CSc1nc(SCC(=O)NC(c2ccccc2)c2ccccc2)c2c3c(sc2n1)CN(C)CC3 | 71 | n | n | n | n | n
COc1cc(/C=C(/Sc2nnc(-c3ccc(F)cc3)o2)C(=O)O)ccc1OC(F)F | n | n | x | n | x | n
O=C(/C=C/c1c(F)cccc1Cl)c1ccc(F)cc1 | n | n | 4.3 | n | 2.4 | n
Cc1ccc(-c2nc3ncccc3o2)cc1NC(=S)NC(=O)c1ccco1 | n | n | x | n | x | n
Cc1cc(C)c(OCC(=O)N/N=C/c2ccc3c(c2)OCO3)c(C)c1 | n | n | n | n | n | n
CC1CN(S(=O)(=O)c2ccc(C(=O)Nc3nnc(-c4ccco4)o3)cc2)CC(C)O1 (stereo not given) | n | n | x | n | x | n
CC(C)c1ccc(-n2c(-c3ccccc3)c[n+]3c2CCc2ccccc2-3)cc1 | 100 | n | x | n | x | n
O=C(CN1CCN(CCN2C(=O)c3cccc4cccc(c34)C2=O)CC1)c1ccc(Cl)cc1 | 87 | n | n | n | n | n
COc1cc(/C=N/NC(=O)COc2c(C)cc([N+](=O)[O-])cc2C)ccc1OC(=O)c1ccccc1Br | 73 | n | n | n | n | n
O=C1CN(S(=O)(=O)c2cc(Cl)ccc2Cl)CCN1 | n | n | x | n | x | n
C=CCc1cc(Cl)ccc1OCCCNC(C)CC (stereo not given) | 100.2 | n | n | n | n | n
CCOC(=O)C1=C(c2ccccc2)N=c2s/c(=C\c3cccc(O)c3)c(=O)n2C1c1cccs1 (stereo not given) | 89 | n | 1.5 | n | 1.5 | n
